Assay results as given in ChEMBL document CHEMBL3046353, “Synthesis and fungicidal activity of some 5-membered heterocyclic derivatives containing benzimidazoles” (1993).
Calls of active or inactive are those of the source. The calls are words filed in the database; no cut-off is given here.

Experiments:
Sagittaria latifolia [1] = assay: Herbicidal activity against Sagittaria latifolia (broadleaf arrowhead) under paddy conditions; type: functional, organism-based
Sagittaria latifolia [2] = assay: Pre-emergence herbicidal activity against Sagittaria latifolia (broadleaf arrowhead); type: functional, organism-based
Sagittaria latifolia [3] = assay: Post-emergence herbicidal activity against Sagittaria latifolia (broadleaf arrowhead); type: functional, organism-based
Schoenoplectus acutus [4] = assay: Herbicidal activity against Schoenoplectus acutus (hardstem bulrush) under paddy conditions; type: functional, organism-based
Schoenoplectus acutus [5] = assay: Post-emergence herbicidal activity against Schoenoplectus acutus (hardstem bulrush); type: functional, organism-based
Schoenoplectus acutus [6] = assay: Pre-emergence herbicidal activity against Schoenoplectus acutus (hardstem bulrush); type: functional, organism-based
Echinochloa crus-galli [7] = assay: Herbicidal activity against Echinochloa crus-galli (barnyard grass) under paddy conditions; type: functional, organism-based
Echinochloa crus-galli [8] = assay: Post-emergence herbicidal activity against Echinochloa crus-galli (barnyard grass); type: functional, organism-based
Oryza sativa [9] = assay: Herbicidal activity against Oryza sativa (rice) under paddy conditions; type: functional, organism-based
Echinochloa crus-galli [10] = assay: Pre-emergence herbicidal activity against Echinochloa crus-galli (barnyard grass); type: functional, organism-based
Oryza sativa [11] = assay: Pre-emergence herbicidal activity against Oryza sativa (rice); type: functional, organism-based
Abutilon theophrasti [12] = assay: Post-emergence herbicidal activity against Abutilon theophrasti (velvetleaf); type: functional, organism-based
Oryza sativa [13] = assay: Post-emergence herbicidal activity against Oryza sativa (rice); type: functional, organism-based
Abutilon theophrasti [14] = assay: Pre-emergence herbicidal activity against Abutilon theophrasti (velvetleaf); type: functional, organism-based
Convolvulaceae [15] = assay: Herbicidal activity against Convolvulaceae (morning glory family) under paddy conditions; type: functional, organism-based
Convolvulaceae [16] = assay: Post-emergence herbicidal activity against Convolvulaceae (morning glory family); type: functional, organism-based
Avena sativa [17] = assay: Herbicidal activity against Avena sativa under paddy conditions; type: functional, organism-based
Convolvulaceae [18] = assay: Pre-emergence herbicidal activity against Convolvulaceae (morning glory family); type: functional, organism-based
Avena sativa [19] = assay: Pre-emergence herbicidal activity against Avena sativa; type: functional, organism-based
Avena sativa [20] = assay: Post-emergence herbicidal activity against Avena sativa; type: functional, organism-based
Spodoptera litura = assay: Insecticidal activity against Spodoptera litura; type: functional, organism-based
Tetranychus cinnabarinus = assay: Insecticidal activity against Tetranychus cinnabarinus (carmine spider mite); type: functional, organism-based
Culex pipiens pallens = assay: Insecticidal activity against Culex pipiens pallens (mosquito) at 3 to 5 ppm; type: functional, organism-based
Musca domestica = assay: Insecticidal activity against Musca domestica (house fly); type: functional, organism-based
Rhizoctonia solani = assay: Fungicidal activity against Rhizoctonia solani at 500 ppm after 7 days by poisoned food technique; type: functional; details: 168 h, read-out: GI
Procedure, shortened: (§1)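 Cultures kept on potato dextrose agar. Each compound, dissolved in acetone, was added to potato dextrose agar at a final 500 ppm (w/v) (poisoned food technique). A disc cut from the periphery of a seven-day-old culture was inoculated onto each set. Control sets held potato dextrose agar only. The read-out is percentage inhibition of fungal growth relative to control.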

Helminthosporium = assay: Fungicidal activity against Helminthosporium oryzae at 500 ppm after 7 days by poisoned food technique; type: functional; details: 168 h, read-out: GI; procedure, shortened: as §1

Row | Structure (SMILES) | Activity (Sagittaria latifolia [1]) | Activity (Sagittaria latifolia [2]) | Activity (Sagittaria latifolia [3]) | Activity (Schoenoplectus acutus [4]) | Activity (Schoenoplectus acutus [5]) | Activity (Schoenoplectus acutus [6]) | Activity (Echinochloa crus-galli [7]) | Activity (Echinochloa crus-galli [8]) | Activity (Oryza sativa [9]) | Activity (Echinochloa crus-galli [10]) | Activity (Oryza sativa [11]) | Activity (Abutilon theophrasti [12]) | Activity (Oryza sativa [13]) | Activity (Abutilon theophrasti [14]) | Activity (Convolvulaceae [15]) | Activity (Convolvulaceae [16]) | Activity (Avena sativa [17]) | Activity (Convolvulaceae [18]) | Activity (Avena sativa [19]) | Activity (Avena sativa [20]) | also measured
1 | Cc1ccc2[nH]c(CSc3nnc(-c4cccc(Cl)c4)s3)nc2c1 | inactive | inactive | inactive | inactive | inactive | inactive | inactive | inactive | inactive | inactive | inactive | inactive | inactive | inactive | inactive | inactive | inactive | inactive | inactive | inactive | Activity (Spodoptera litura): inactive; Activity (Tetranychus cinnabarinus): inactive; Activity (Culex pipiens pallens): Active; Activity (Musca domestica): inactive; inhibition of growth at 500 ppm (Rhizoctonia solani): 60.4%; inhibition of growth at 500 ppm (Helminthosporium): 81.2%
2 | Cc1ccc2[nH]c(CSc3nnc(-c4cccc(Cl)c4)n3N)nc2c1 | inactive | inactive | inactive | inactive | inactive | inactive | inactive | inactive | inactive | inactive | inactive | inactive | inactive | inactive | inactive | inactive | inactive | inactive | inactive | inactive | Activity (Spodoptera litura): inactive; Activity (Tetranychus cinnabarinus): inactive; Activity (Culex pipiens pallens): Active; Activity (Musca domestica): inactive; inhibition of growth at 500 ppm (Rhizoctonia solani): 71.2%; inhibition of growth at 500 ppm (Helminthosporium): 82.5%
3 | Clc1ccccc1-c1nnc(SCc2nc3ccccc3[nH]2)o1 | inactive | inactive | inactive | inactive | inactive | inactive | inactive | inactive | inactive | inactive | inactive | inactive | inactive | inactive | inactive | inactive | inactive | inactive | inactive | inactive | Activity (Spodoptera litura): inactive; Activity (Tetranychus cinnabarinus): inactive; Activity (Culex pipiens pallens): Active; Activity (Musca domestica): inactive; inhibition of growth at 500 ppm (Rhizoctonia solani): 56.2%; inhibition of growth at 500 ppm (Helminthosporium): 75%
4 | Cc1ccc2[nH]c(CSc3nc4ccccc4[nH]3)nc2c1 | inactive | inactive | inactive | inactive | inactive | inactive | inactive | inactive | inactive | inactive | inactive | inactive | inactive | inactive | inactive | inactive | inactive | inactive | inactive | inactive | Activity (Spodoptera litura): inactive; Activity (Tetranychus cinnabarinus): inactive; Activity (Culex pipiens pallens): Active; Activity (Musca domestica): inactive; inhibition of growth at 500 ppm (Rhizoctonia solani): 61.3%; inhibition of growth at 500 ppm (Helminthosporium): 81.3%
5 | Clc1ccc(-c2nnc(SCc3nc4ccccc4[nH]3)s2)cc1 | inactive | inactive | inactive | inactive | inactive | inactive | inactive | inactive | inactive | inactive | inactive | inactive | inactive | inactive | inactive | inactive | inactive | inactive | inactive | inactive | Activity (Spodoptera litura): inactive; Activity (Tetranychus cinnabarinus): inactive; Activity (Culex pipiens pallens): Active; Activity (Musca domestica): inactive; inhibition of growth at 500 ppm (Rhizoctonia solani): 39%; inhibition of growth at 500 ppm (Helminthosporium): 52.5%
6 | Cc1ccc2[nH]c(CSc3nnc(-c4ccccc4)s3)nc2c1 | inactive | inactive | inactive | inactive | inactive | inactive | inactive | inactive | inactive | inactive | inactive | inactive | inactive | inactive | inactive | inactive | inactive | inactive | inactive | inactive | Activity (Spodoptera litura): inactive; Activity (Tetranychus cinnabarinus): inactive; Activity (Culex pipiens pallens): Active; Activity (Musca domestica): inactive; inhibition of growth at 500 ppm (Rhizoctonia solani): 64.5%; inhibition of growth at 500 ppm (Helminthosporium): 71.3%
7 | Nn1c(SCc2nc3ccccc3[nH]2)nnc1-c1ccc(Cl)cc1 | inactive | inactive | inactive | inactive | inactive | inactive | inactive | inactive | inactive | inactive | inactive | inactive | inactive | inactive | inactive | inactive | inactive | inactive | inactive | inactive | Activity (Spodoptera litura): inactive; Activity (Tetranychus cinnabarinus): inactive; Activity (Culex pipiens pallens): Active; Activity (Musca domestica): inactive; inhibition of growth at 500 ppm (Rhizoctonia solani): 20%; inhibition of growth at 500 ppm (Helminthosporium): 45.3%
8 | Nn1c(SCc2nc3ccccc3[nH]2)nnc1-c1cccc(Cl)c1 | inactive | inactive | inactive | inactive | inactive | inactive | inactive | inactive | inactive | inactive | inactive | inactive | inactive | inactive | inactive | inactive | inactive | inactive | inactive | inactive | Activity (Spodoptera litura): inactive; Activity (Tetranychus cinnabarinus): inactive; Activity (Culex pipiens pallens): Active; Activity (Musca domestica): inactive; inhibition of growth at 500 ppm (Rhizoctonia solani): 61.2%; inhibition of growth at 500 ppm (Helminthosporium): 89.3%
9 | Nn1c(SCc2nc3ccccc3[nH]2)nnc1-c1ccncc1 | inactive | inactive | inactive | inactive | inactive | inactive | inactive | inactive | inactive | inactive | inactive | inactive | inactive | inactive | inactive | inactive | inactive | inactive | inactive | inactive | Activity (Spodoptera litura): inactive; Activity (Tetranychus cinnabarinus): inactive; Activity (Culex pipiens pallens): Active; Activity (Musca domestica): inactive; inhibition of growth at 500 ppm (Rhizoctonia solani): 29.3%; inhibition of growth at 500 ppm (Helminthosporium): 30%
